Data reported in ChEMBL document CHEMBL1132646, “Synthesis and evaluation of new sulfur-containing L-arginine-derived inhibitors of nitric oxide synthase” (J Med Chem, 1999).

Key:
Nitric oxide synthase 3 = molecular target: T1, Nitric oxide synthase 3 (Homo sapiens, UniProt P29474); test: Inhibitory concentration against mammalian endothelial nitric oxide synthase (eNOS)
T1 sequence (P29474 whole entry): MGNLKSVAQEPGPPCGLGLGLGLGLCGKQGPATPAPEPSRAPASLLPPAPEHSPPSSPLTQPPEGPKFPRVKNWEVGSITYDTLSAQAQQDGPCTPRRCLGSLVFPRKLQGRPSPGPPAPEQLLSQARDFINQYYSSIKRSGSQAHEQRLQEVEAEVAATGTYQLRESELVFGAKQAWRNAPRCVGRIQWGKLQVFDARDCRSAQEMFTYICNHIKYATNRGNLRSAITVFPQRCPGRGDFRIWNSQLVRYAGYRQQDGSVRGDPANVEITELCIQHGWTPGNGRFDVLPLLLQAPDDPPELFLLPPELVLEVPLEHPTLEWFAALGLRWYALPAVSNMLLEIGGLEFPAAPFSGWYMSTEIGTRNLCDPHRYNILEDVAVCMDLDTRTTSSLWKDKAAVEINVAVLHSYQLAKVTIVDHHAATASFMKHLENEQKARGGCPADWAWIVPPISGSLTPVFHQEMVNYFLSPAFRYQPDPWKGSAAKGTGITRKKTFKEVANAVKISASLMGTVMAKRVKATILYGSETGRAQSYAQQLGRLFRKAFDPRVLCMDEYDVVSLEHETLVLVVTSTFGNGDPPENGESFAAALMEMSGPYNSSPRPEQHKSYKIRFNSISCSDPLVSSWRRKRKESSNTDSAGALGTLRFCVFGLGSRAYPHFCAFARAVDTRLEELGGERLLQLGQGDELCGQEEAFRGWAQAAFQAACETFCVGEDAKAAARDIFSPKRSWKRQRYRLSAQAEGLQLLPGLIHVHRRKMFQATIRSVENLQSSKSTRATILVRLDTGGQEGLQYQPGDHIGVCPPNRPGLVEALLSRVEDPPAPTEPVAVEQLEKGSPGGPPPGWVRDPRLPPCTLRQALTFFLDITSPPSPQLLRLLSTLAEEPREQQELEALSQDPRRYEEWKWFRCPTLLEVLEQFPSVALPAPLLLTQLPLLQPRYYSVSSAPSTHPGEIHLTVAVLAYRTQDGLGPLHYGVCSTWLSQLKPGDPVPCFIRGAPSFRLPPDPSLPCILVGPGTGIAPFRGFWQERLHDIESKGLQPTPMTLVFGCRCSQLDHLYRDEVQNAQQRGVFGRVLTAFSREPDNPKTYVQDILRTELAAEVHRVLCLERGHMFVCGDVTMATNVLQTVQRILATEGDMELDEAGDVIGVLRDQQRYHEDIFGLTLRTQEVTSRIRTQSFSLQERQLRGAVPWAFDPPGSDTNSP
Summary of the method: (§1)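 Citrulline formation: 20 mM HEPES pH 7.4, 50 μM L-arginine with 0.05 μCi [14C]-L-arginine, 4 μM FAD/FMN/H4B, 1 mM DTT, 1 mg/mL BSA, varied inhibitor; nNOS 12.5 nM, eNOS 25 nM (both plus 1 mM CaCl2, 15 μg/mL calmodulin), iNOS 2.5 nM (mouse, His6-tagged). Initiated with NADPH, 10 min room temperature, stopped pH 5.5 EDTA; [14C]-citrulline separated on Dowex cation exchange, scintillation counted; duplicate.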

[1] = molecular target: T2, Nitric oxide synthase, inducible (Mus musculus, UniProt P29477); test: Effective concentration against NADPH oxidase activity of iNOS
T2 sequence (P29477 whole entry): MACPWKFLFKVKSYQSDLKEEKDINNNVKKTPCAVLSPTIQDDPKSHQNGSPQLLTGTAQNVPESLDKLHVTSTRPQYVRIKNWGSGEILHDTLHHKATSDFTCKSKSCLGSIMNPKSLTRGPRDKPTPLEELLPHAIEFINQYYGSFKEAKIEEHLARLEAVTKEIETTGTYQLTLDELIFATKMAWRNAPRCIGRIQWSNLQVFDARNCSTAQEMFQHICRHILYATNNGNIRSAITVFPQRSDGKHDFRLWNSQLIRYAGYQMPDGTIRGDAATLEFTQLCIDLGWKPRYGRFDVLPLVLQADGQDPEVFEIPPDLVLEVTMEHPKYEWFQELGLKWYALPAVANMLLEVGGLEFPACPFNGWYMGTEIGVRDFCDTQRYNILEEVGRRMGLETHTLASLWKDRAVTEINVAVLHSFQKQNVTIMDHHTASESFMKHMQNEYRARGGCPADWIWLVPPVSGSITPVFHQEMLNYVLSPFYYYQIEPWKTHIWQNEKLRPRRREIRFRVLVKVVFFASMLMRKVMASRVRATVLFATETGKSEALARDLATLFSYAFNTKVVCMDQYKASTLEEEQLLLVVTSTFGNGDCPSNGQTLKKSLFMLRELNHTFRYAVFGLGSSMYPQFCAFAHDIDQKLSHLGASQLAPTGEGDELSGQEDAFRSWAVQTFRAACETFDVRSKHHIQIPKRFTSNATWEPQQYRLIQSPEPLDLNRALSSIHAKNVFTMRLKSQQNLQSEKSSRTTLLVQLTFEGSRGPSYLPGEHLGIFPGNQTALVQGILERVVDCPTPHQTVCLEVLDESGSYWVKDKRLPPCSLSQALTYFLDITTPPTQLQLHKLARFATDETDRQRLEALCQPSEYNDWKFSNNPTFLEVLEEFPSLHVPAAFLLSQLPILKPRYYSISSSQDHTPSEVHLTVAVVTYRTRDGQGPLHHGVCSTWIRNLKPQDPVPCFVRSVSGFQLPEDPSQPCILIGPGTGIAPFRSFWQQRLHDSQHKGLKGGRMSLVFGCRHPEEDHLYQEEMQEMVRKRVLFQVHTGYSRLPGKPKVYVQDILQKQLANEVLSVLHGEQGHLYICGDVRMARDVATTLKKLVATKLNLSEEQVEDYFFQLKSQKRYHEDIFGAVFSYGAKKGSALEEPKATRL
Summary of the method: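 Mouse His6-tagged iNOS (E. coli BL21-DE3 expressed, Ni-NTA purified), 0.5 μM, in 40 mM HEPES pH 7.4 with 0.3 mM DTT, 4 μM each FAD/FMN/H4B, 10 units/mL catalase and SOD, varied analogue concentrations; started with 0.1 mM NADPH. NADPH oxidation rate followed as absorbance drop at 340 nm, 37 °C, triplicate; EC50 for decreased oxidase activity.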

[2] = molecular target: T2, Nitric oxide synthase, inducible; test: Inhibitory concentration against mouse inducible nitric oxide synthase (iNOS); summary of the method: as §1
Nitric oxide synthase 1 = Nitric oxide synthase 1 (Homo sapiens, UniProt P29475); test: Inhibitory concentration against mammalian Neuronal nitric oxide synthase (nNOS); summary of the method: as §1
Sequence of Nitric oxide synthase 1 (P29475 whole entry): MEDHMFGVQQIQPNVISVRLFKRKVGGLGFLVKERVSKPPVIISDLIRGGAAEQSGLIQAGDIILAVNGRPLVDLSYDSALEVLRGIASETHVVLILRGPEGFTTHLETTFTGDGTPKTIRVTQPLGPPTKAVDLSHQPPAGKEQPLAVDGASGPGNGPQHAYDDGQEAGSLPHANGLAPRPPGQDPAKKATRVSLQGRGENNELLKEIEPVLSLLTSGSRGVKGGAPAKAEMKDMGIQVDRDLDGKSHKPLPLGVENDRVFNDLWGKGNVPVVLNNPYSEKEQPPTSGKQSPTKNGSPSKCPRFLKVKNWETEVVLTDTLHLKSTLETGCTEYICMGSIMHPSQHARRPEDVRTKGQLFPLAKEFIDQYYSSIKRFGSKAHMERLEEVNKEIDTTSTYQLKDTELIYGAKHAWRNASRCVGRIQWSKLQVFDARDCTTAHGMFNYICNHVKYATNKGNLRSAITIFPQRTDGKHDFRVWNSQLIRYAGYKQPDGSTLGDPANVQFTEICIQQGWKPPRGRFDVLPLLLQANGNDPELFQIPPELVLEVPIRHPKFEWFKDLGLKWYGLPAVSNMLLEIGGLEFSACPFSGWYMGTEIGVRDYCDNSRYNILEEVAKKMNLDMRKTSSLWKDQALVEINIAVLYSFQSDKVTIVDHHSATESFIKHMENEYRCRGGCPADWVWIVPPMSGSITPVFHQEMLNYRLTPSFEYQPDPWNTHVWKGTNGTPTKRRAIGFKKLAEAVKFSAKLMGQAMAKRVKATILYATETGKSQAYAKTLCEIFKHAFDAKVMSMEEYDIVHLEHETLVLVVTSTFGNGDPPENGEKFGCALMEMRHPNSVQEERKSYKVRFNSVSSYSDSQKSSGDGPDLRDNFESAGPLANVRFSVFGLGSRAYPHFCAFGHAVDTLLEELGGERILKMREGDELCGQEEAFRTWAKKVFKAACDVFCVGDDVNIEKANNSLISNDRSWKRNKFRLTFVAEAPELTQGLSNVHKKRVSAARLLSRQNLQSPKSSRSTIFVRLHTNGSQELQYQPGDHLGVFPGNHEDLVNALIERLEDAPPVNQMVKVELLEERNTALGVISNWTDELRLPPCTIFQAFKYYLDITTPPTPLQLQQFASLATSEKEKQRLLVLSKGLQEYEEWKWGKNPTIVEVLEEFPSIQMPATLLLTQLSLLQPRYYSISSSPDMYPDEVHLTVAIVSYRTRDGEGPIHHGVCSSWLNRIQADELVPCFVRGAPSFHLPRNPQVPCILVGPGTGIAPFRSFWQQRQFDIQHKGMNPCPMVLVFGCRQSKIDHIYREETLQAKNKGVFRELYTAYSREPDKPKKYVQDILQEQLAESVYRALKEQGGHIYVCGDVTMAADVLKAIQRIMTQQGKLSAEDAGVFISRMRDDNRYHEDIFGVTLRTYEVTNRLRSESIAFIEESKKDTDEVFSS

Row | Structure (SMILES) | IC50 (Nitric oxide synthase 3) | EC50 [1] | IC50 [2] | Ki [2] | IC50 (Nitric oxide synthase 1)
1 | CS/C(=N/O)NCCC[C@H](N)C(=O)O | 19.7 µM | 6.6 µM | 13 µM | 7 µM | 6.7 µM
2 | NNC(=S)NCCC[C@H](N)C(=O)O | 3060 µM | 190 µM | 3710 µM | 202 µM | 1620 µM
3 | CS/C(=N/N)NCCC[C@H](N)C(=O)O | 752 µM | 180 µM | 320 µM | 58 µM | 327 µM
